tim10-1 inh = tim10-1 yeast growth inhibition. AID 463190. 2.2% of 330,000 active. inhibition, % at 20 µM. S. cerevisiae tim10-1 ts strain growth, BacTiter-Glo, 24 h;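 active = inhibition of at least 40%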;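 note: mutant grown at 25 °C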
TIM10 inh = inhibits growth of TIM10 yeast strain. S. cerevisiae TIM10 strain growth, BacTiter-Glo luminescence, 24 h. inhibition, % at 10 µM. 1.4% of 330,000 active. AID 463195;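 active = inhibition of 40% or more at the single tested concentration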;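 note: wild-type TIM10 isogenic control strain grown at permissive 25 °C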
UPR XBP1 act = adaptive UPR (XBP1) activation; AID 463104; activation, % at 20 µM; 0.33% of 330,000 active; CHO-XBP1 luciferase reporter, IRE1-XBP1 UPR activation, luminescence; percent of tunicamycin response, DMSO as zero;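 active = versus positive control, 20 µM dose yields 30% or more activation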
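Material – CHO cell line with stable XBP1 luciferase reporter · Buffer or medium – F12 plus 10% FBS · Compound – single point, 20 µM final compound, 1% DMSO · Schedule – 16-18 h cell attachment at 37 °C, then 6 h compound exposure · Signal – Steady-Glo luminescence read · Benchmarks – high control tunicamycin 10 µg/mL final, low control DMSO vehicle only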
CHOP UPR activ = apoptotic UPR (CHOP) activation; activation, % at 10 µM; 0.34% of 330,000 active; AID 449763; CHO-CHOP luciferase reporter, luminescence; percent of tunicamycin response over DMSO baseline;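 active = at 10 µM dose, activation of 40% or more, normalized to positive control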
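Assay system: CHO cells with stable CHOP pathway luciferase reporter; Buffer or medium: F12 plus 10% serum; Times: 16-18 h cell attachment, then 6 h compound exposure, 37 °C; Signal: luciferase luminescence; Read-out basis: percent activation relative to tunicamycin control; Control set: tunicamycin high control, DMSO low control.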
tim23-1 inh = growth inhibitors of tim23-1 mutant yeast. inhibition, % at 20 µM. S. cerevisiae tim23-1 growth, BacTiter-Glo luminescence, 24 h. 1.3% of 330,000 active;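 active = growth inhibition of the mutant yeast at or above 50%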;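 note: temperature-sensitive mutant grown at 25 °C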
tim23-1 conf = confirmation of tim23-1 mutant yeast growth inhibitors; shares compounds with tim23-1 inh; S. cerevisiae tim23-1 growth, BacTiter-Glo luminescence, 24 h; inhibition, % at 20 µM; 83% of 4,400 active; AID 463218;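 active = inhibition above about 39% in either of two replicate wells at 20 µM, limit read from the data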;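 note: temperature-sensitive tim23-1 mutant grown at 25 °C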
Large screens that a line does not name were inactive (follow-up assays come after a bar, where shown); ! = repeats disagree. This is a sample that favours compounds with a hit; in the whole collection about 3.9% have one here.

O=C(OCC(=O)N1CCc2ccccc21)c1ccc([N+](=O)[O-])o1	tim23-1 inh 70 | tim23-1 conf 73
O=C1CCN(Cc2ccccc2)C=C1c1ccc2ccccc2c1	tim23-1 inh 50.2 | tim23-1 conf 46.6
O=C(CCN1C(=O)C2C3C=CC(C4CC34)C2C1=O)Oc1ccc(Br)cc1 (centres undefined)	none
OCCCNc1cc(-c2ccccc2)nc2cc(-c3ccc(F)cc3)nn12	tim23-1 inh 51.0 | tim23-1 conf 55.0
Clc1nssc1=Nc1nncs1	tim23-1 inh 51.5 | tim23-1 conf 76.2
COc1ccc(-c2noc(CCC(=O)N3CCN(c4ccc(Cl)cc4)CC3)n2)cc1	none
Cc1ccc(Nc2ccc3nonc3c2[N+](=O)[O-])cc1	none
CCOC(=O)c1c(CN(C)C)n(C)c2c(O)c(N=NC(N)=O)c3ccc(Br)cc3c12	tim23-1 inh 54.2 | tim23-1 conf inactive
Cc1ccc(C)c(C(C)NC(=S)NCc2ccc(F)cc2)c1 (centres undefined)	none
COc1ccc(Cl)cc1NC(=O)CN(C)C(=O)c1cccc2cccnc12	none
O=C(O)CCC(=O)Nc1ccc2c(c1)Cc1cc(NC(=O)CCC(=O)O)ccc1-2	none
Cc1coc(C)c1C(=O)Nc1ccc2ccccc2c1	none
Cc1csc(Nc2cccc3ccccc23)n1	none
Clc1ccccc1-c1ccc2ncnc(NCc3cccs3)c2c1	tim23-1 inh 54.2 | tim23-1 conf inactive
CCOc1cccc(C(=O)NC(=S)NCc2cccnc2)c1	none
O=C(CCSc1ccc(Cl)cc1)NC1CCCCC1	none
COc1cc(CCc2ccccc2)c(C(=O)O)c(O)c1C/C=C(/C)CCC=C(C)C	tim23-1 inh 74.6 | tim23-1 conf inactive
CCC(=O)Nc1cc(-c2cc3ccccc3oc2=O)ccc1OC	none
O=C(Nc1nccs1)c1ccc(Br)s1	tim23-1 inh 64 | tim23-1 conf 52
COc1ccc(NC2CCCCC2NS(=O)(=O)c2ccc(C)cc2)cc1 (centres undefined)	none
CC(C)c1ccc(/C=C/C(=O)NC(=S)NN2CCOCC2)cc1	tim23-1 inh 54 | tim23-1 conf inactive
O=C(Nc1ccc(Cl)c(Cl)c1)Nc1ccon1	tim23-1 inh 53.2 | tim23-1 conf 48.2
COc1ccccc1Nc1ccc([N+](=O)[O-])cc1N	tim23-1 inh 55 | tim23-1 conf 41
O=C(Nc1nc2cc3c(cc2s1)OCCO3)C1CCCCC1	tim23-1 inh 57 | tim23-1 conf 57
CC(C)c1ccc2nc(NC(=O)C3CC3)sc2c1	tim23-1 inh 51 | tim23-1 conf 52
Cc1occc1C(=O)N/N=C/C(Br)=C/c1ccccc1	tim23-1 inh 55 | tim23-1 conf 75
CCN(CC)c1ccc(/C=C2/C(=O)ON=C2C)cc1	tim23-1 inh 55.8 | tim23-1 conf 60.4
CN1CCN(c2cc(-c3ccccc3)nc3cc(-c4ccc(F)cc4)nn23)CC1	tim23-1 inh 55.3 | tim23-1 conf 43.1
Cc1cc(C)n(-c2ccc(C(=O)OC(C)C(=O)Nc3ccc(C(N)=O)cc3)cc2)n1 (centres undefined)	none
COc1ccc(NC(=O)CC(C)n2ccnc2)cc1 (centres undefined)	none
CCn1c(N2CCN(S(=O)(=O)c3ccccc3C(F)(F)F)CC2)nc2ccccc21	none
O=Cc1ccccc1OCc1ccc2c(c1)OCO2	tim23-1 inh 56.9 | tim23-1 conf 56.1
COC(=O)C1=C(C)N=c2s/c(=C/c3ccoc3)c(=O)n2C1c1ccccc1 (centres undefined)	tim23-1 inh 50 | tim23-1 conf 50
O=C(OCc1nc2ccccc2s1)c1ccc([N+](=O)[O-])o1	tim23-1 inh 55 | tim23-1 conf 59
O=C(Nc1cccc(-n2cnnn2)c1)C1CCCN(Cc2cccc(C(F)(F)F)c2)C1 (centres undefined)	none
CCCCN(CC(O)COc1cccc(C)c1)CC(O)COc1cccc(C)c1 (centres undefined)	none
CC(C)(C)OC(=O)NCCCCCNC(=O)c1[nH]cnc1C(=O)Nc1ccon1	none
O=C(N/N=C/c1cc(Br)cc(Br)c1O)c1cccc(N2CCCC2=O)c1	tim23-1 inh 50.8 | tim23-1 conf 55.7
O=C(COC(=O)Cc1ccccc1[N+](=O)[O-])NNC(=O)c1ccc([N+](=O)[O-])cc1	none
Nc1cc([N+](=O)[O-])cc2oc(-c3ccccc3)cc12	tim23-1 inh 54 | tim23-1 conf 45
Cc1[nH]c2ccccc2c1C(=O)C(=O)N1CCN(c2cccc(Cl)c2)CC1	none
Oc1ccc(Cl)cc1C1=NNC(c2ccc(Cl)cc2)C1 (centres undefined)	tim23-1 inh 50 | tim23-1 conf 50
Nc1nonc1-n1nnc(C(=O)N/N=C/c2cc(Cl)ccc2O)c1CN1CCCCCC1	none
CC1CCc2c(sc3nc(C(C)(C)C)nc(N4CCN(C(=O)CCl)CC4)c23)C1 (centres undefined)	tim23-1 inh 50.3 | tim23-1 conf 52.8
CCOC(=O)CNc1c(-c2ccc(OC)cc2)nc2ccc(Cl)cn12	tim23-1 inh 53 | tim23-1 conf 48
Cc1ccc(S(=O)(=O)N2CCc3ccccc3C2)cc1C	none
COC(=O)c1ccccc1NC(=O)C1CCCN(S(=O)(=O)c2ccc(F)cc2)C1 (centres undefined)	none
Oc1ccc(Cl)cc1C=Nc1ccc2c3c(cccc13)CC2	tim23-1 inh 62.8 | tim23-1 conf 61.9
COc1ccc(-c2cc(C(=O)N3CCN(c4ccccc4OC)CC3)no2)cc1	none
CN(C)C(=O)CSc1nnc2sc3ccccc3n12	none
NNC(=O)c1oc2nc(-c3ccccc3)cc(-c3ccccc3)c2c1N	tim23-1 inh 59.0 | tim23-1 conf inactive
OC[C@@H]1[C@@H](c2ccccc2)C(c2ccc(F)cc2)=NN1c1ccccc1	tim23-1 inh 56.4 | tim23-1 conf 45.4
c1cnc2c(c1)ccc1cccnc12	tim23-1 inh 59.1! | tim23-1 conf 44.1
COc1ccc(C2c3cc(OC)c(OC)cc3CCN2C(=O)c2ccccc2Br)cc1OC (centres undefined)	none
CCC(C)Sc1ccc(-c2nc3cc(C)ccn3c2NC2CCCCC2)cc1 (centres undefined)	tim23-1 inh 56.2 | tim23-1 conf 47.2
O=C(CN1C(=O)NC2(CCOc3ccccc32)C1=O)N1CCCCC1 (centres undefined)	none
O=C(Nc1nccs1)c1ccc(Br)cc1	tim23-1 inh 56 | tim23-1 conf inactive
